Measured values gathered from unrelated publications.
Lines come from different studies, so protocols differ.
Target: Serine/threonine-protein kinase Nek7 (NEK7, Homo sapiens, UniProt Q8TDX7)

SMILES	effect on	mode	technique	cells	tested at	measurement	result
Cc1c(C(=O)O)cc(-c2ccc(C3CCNCC3)cc2)c2ccc(-c3ccc(C(F)(F)F)cc3)cc12	binding		competition with immobilised ligand		1 µM	remaining binding	100%
N#CCCc1ccc2c(c1)-c1[nH]c3ccc([N+](=O)[O-])cc3c1CC(=O)N2	cell-free assay				0.5 µM	remaining signal	87.4%
c1ccc(CNc2nc(N3CCOc4ccccc43)nc3c2CCCC3)cc1	target engagement in cells	inhibitor	chemoproteomics		20 mM	inhibition	-6%
CCCS(=O)(=O)Nc1ccc(F)c(C(=O)c2c[nH]c3ncc(-c4ccc(Cl)cc4)cc23)c1F	enzyme activity	inhibitor			1 µM	inhibition	< 10%
CS(=O)(=O)CCNCc1ccc(-c2ccc3ncnc(Nc4ccc(OCc5cccc(F)c5)c(Cl)c4)c3c2)o1	cell-free assay				0.5 µM	remaining signal	98.7%
Nc1c(C(=O)NCc2ccc(C(=O)NCCCC3CCCCC3)cc2)cnn1-c1ccccc1	cell-free assay		competition with immobilised ligand		0.1 µM	remaining binding	99%
CCOc1cc(-c2nncn2C)ccc1Nc1ncc2cc(C)nc(NCC(C)(C)C)c2n1	enzyme activity	inhibitor	FRET		1 µM	inhibition	< 15%
CCN(CC)CCNC(=O)c1c(C)[nH]c(/C=C2\C(=O)Nc3ccc(F)cc32)c1C	enzyme activity	inhibitor			10 µM	inhibition	-6%
Cn1c2c(c3ccc(Cl)c(Cl)c31)C(C#N)C1(CCNCC1)NC2=O (racemic)	thermal stability		DSF		10 µM	ΔTm	-0.1 °C
Cc1cc(NC(=O)c2cccc3cc(-c4cccc5[nH]nc(N)c45)ccc23)ccc1F	enzyme activity	inhibitor			0.1 µM	activity vs control	96%
O=C(O)[C@H]1[C@H](Cn2nnc3ccccc3c2=O)CC[C@@H]1C(=O)c1ccc(OCCC2CCOCC2)cc1	cell-free assay		competition with immobilised ligand		1 µM	remaining binding	100%
CCCCNc1ncc2c(-c3ccc(F)cc3)nn(C[C@H]3CC[C@H](N)CC3)c2n1	target engagement in cells	inhibitor	chemoproteomics		20 mM	inhibition	6.6%
Cc1ccc(NC(=O)c2ccc(C)c(C(F)(F)F)c2)cc1C#Cc1nn(C2CCC(O)CC2)c2ncnc(N)c12 (stereo not drawn)	cell-free assay				10 µM	remaining signal	98%
Cn1c2c(c3ccc(Cl)c(Cl)c31)C(C#N)C1(CCCC1)NC2=O (stereo not drawn)	thermal stability		DSF		10 µM	ΔTm	0 °C
CC(C)(O)c1cncc(-c2nc3ccc(F)cc3n2C2CC2)c1	cell-free assay		competition with immobilised ligand		1 µM	remaining binding	100%
Cc1cnc(NC2CCOCC2)nc1-n1cnc(C(=O)NC(CN)c2cc(F)cc(Cl)c2)c1 (stereo not drawn)	enzyme activity	inhibitor	radiometric		1 µM	remaining activity	99%
CN1CCC2(CC1)NC(=O)c1c(c3ccc(Cl)c(Cl)c3n1C)C2C#N (racemic)	thermal stability		DSF		10 µM	ΔTm	-0.4 °C
Cc1c[nH]c2nccc(Oc3c(F)cc(Nc4cc(Cl)nc(N)n4)cc3F)c12	cell-free assay		competition with immobilised ligand		0.1 µM	remaining binding	100%
O=C1Nc2ccc(Cl)cc2C1=Cc1cc(Cl)c(O)c(Cl)c1	cell-free assay				0.5 µM	remaining signal	100%
CCN1CCN(Cc2ccc(NC(=O)c3ccc(C)c(Oc4ccnc5[nH]ccc45)c3)cc2C(F)(F)F)CC1	target engagement in cells	inhibitor	chemoproteomics	A-375	0.5 µM	inhibition	-0.545%
CNC(=O)c1cc(Oc2ccc(NC(=O)Nc3ccc(Cl)c(C(F)(F)F)c3)cc2)ccn1	enzyme activity	inhibitor			10 µM	inhibition	-7%
CC(C)(C)c1nc(-c2cccc(NS(=O)(=O)c3c(F)cccc3F)c2F)c(-c2ccnc(N)n2)s1	enzyme activity	inhibitor	radiometric		1 µM	remaining activity	42%
O=C(Nc1cnn(-c2csc(C(=O)NC3COC3)c2)c1)Nc1ccccc1Cl	enzyme activity	inhibitor			5 µM	remaining activity	102%
COc1cc(Cl)c(C(=O)N[C@@H](CN[C@H]2CC[C@@H](N)CC2)Cc2ccc(C#N)cc2)cc1-c1ccc(CN[C@H](C)c2ccc(C)cc2)o1	enzyme activity	inhibitor			1 µM	remaining activity	99%
CN([C@@H]1CCc2c(CC(=O)O)c3cc(S(C)(=O)=O)ccc3n2C1)S(=O)(=O)c1ccc(F)cc1	cell-free assay		competition with immobilised ligand		1 µM	remaining binding	98%
Cc1ccc(Nc2nccc(N(C)c3ccc4c(C)n(C)nc4c3)n2)cc1S(N)(=O)=O	enzyme activity	inhibitor			0.3 µM	inhibition	-6%
Cn1c2c(c3ccc(Cl)c(Cl)c31)C(C#N)C(C)(C)NC2=O (stereo not drawn)	thermal stability		DSF		10 µM	ΔTm	-0.6 °C
C[C@@H](c1cccc(C#N)c1)n1cc(Cl)cc(C(N)=O)c1=N	cell-free assay		competition with immobilised ligand		1 µM	remaining binding	89%
N#CC1c2c([nH]c3c(Cl)c(Cl)ccc23)C(=O)NC12CCCCC2 (racemic)	thermal stability		DSF		10 µM	ΔTm	0.2 °C
Cc1noc([C@H]2C[C@@H](c3ccc(C(F)(F)F)cc3)CN(C(=O)N3CCS(=O)(=O)C3)C2)n1	cell-free assay		competition with immobilised ligand		1 µM	remaining binding	100%
